Measured values: ChEMBL document CHEMBL2016470, “Quinolinyl- and phenantridinyl-acetamides as bradykinin B1 receptor antagonists” (Bioorg Med Chem Lett, 2012)
Activity calls are given as the source filed them. The rule behind the calls is not given here.

Key:
B1 bradykinin receptor [1] = target: T1, B1 bradykinin receptor (Homo sapiens, UniProt P46663); assay: Binding affinity to human bradykinin B1 receptor
T1 sequence (P46663 whole entry): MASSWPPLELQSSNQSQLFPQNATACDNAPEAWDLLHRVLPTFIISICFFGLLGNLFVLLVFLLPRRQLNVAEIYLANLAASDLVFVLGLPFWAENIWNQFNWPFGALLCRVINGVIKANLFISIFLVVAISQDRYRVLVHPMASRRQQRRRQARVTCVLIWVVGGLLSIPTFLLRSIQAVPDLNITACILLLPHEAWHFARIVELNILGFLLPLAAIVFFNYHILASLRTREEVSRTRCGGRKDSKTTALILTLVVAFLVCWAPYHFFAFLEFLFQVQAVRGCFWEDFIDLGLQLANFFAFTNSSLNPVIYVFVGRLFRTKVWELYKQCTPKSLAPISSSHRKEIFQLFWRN

Liver microsomes [2] = assay: Intrinsic clearance in human liver microsomes assessed per gram of liver at 2.5 uM after 20 mins; format: ADME, Microsome
Liver microsomes [3] = assay: Intrinsic clearance in rat liver microsomes assessed per gram of liver at 2.5 uM after 20 mins; format: ADME, Microsome
B1 bradykinin receptor [4] = target: T2, B1 bradykinin receptor (Rattus norvegicus, UniProt P97583); assay: Antagonist activity at rat bradykinin B1 receptor; format: functional
T2 sequence (P97583 whole entry): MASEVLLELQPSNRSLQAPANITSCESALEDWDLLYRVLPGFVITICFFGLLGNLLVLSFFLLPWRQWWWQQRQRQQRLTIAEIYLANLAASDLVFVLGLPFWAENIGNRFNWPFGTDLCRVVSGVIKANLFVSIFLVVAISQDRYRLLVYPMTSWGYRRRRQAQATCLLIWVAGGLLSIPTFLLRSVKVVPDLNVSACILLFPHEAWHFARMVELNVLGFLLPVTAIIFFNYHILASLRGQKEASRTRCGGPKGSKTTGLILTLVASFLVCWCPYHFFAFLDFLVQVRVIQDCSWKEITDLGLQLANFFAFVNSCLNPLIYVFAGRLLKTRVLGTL

[5] = target: T3, B2 bradykinin receptor (Homo sapiens) (UniProt P30411); assay: Antagonist activity at human bradykinin B2 receptor at 1 uM; format: functional; set-up: scale not given: the % may be the effect or the level left
T3 sequence (whole entry): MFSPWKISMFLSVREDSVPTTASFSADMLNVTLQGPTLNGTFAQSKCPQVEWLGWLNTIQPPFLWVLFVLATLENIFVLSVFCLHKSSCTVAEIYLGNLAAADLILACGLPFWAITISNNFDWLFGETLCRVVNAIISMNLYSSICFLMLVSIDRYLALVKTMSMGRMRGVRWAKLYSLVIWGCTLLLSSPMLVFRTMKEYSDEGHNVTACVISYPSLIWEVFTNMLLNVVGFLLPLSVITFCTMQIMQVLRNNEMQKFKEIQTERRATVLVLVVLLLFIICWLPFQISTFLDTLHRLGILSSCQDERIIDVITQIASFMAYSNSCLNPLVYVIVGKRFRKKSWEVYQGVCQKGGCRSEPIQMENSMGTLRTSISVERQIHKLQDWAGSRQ

Rattus norvegicus [6] = assay: Antiinflammatory activity in Wistar rat pain model assessed as inhibition of DABK-induced paw oedema at 0.03 mg/kg, po administered 120 mins before DABK challenge measured by plethysometric analysis; format: functional
In short: (§1)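 Male Wistar rats, 120–150 g, LPS-pretreated; oral dosing in 5% (v/v) Tween 80 in saline before DABK injection. Paw volume by plethysmometer at 0, 10, 20, 30 min post-DABK; maximum edema volume taken. Percent inhibition from treated group means versus simultaneous vehicle means; ANOVA with Dunnett's test versus vehicle.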

Rattus norvegicus [7] = assay: Antiinflammatory activity in Wistar rat pain model assessed as inhibition of DABK-induced paw oedema at 0.1 mg/kg, po administered 120 mins before DABK challenge measured by plethysometric analysis; format: functional; in short: as §1
Rattus norvegicus [8] = assay: Antiinflammatory activity in Wistar rat pain model assessed as inhibition of DABK-induced paw oedema at 0.3 mg/kg, po administered 120 mins before DABK challenge measured by plethysometric analysis; format: functional; in short: as §1
Rattus norvegicus [9] = assay: Antiinflammatory activity in po dosed Wistar rat pain model assessed as inhibition of DABK-induced paw oedema administered 120 mins before DABK challenge measured by plethysometric analysis; format: functional, organism-based; in short: as §1
Rattus norvegicus [10] = assay: Antihyperalgesic activity in po dosed Sprague-Dawley rat assessed as decrease in CFA-induced joint pain administered 3 days post CFA challenge; format: functional, organism-based
In short: (§2)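 Knee monoarthritis induced by intra-articular CFA (0.1 ml); joint pain read as hind-limb weight-bearing deficit on an incapacitance tester (difference between un-injected and injected limbs as % of total hind-limb weight). Rats with post-CFA baseline 20–60% enrolled and randomized to equalize baselines; oral dosing on Day 3 post-CFA in 5% Tween 80 in saline; readings pre-dose and 0.5, 1, 2, 3, 4 h post-dose; change from baseline at maximum effect.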

Rattus norvegicus [11] = assay: Antiinflammatory activity in Wistar rat pain model assessed as inhibition of DABK-induced paw oedema at 1 mg/kg, po administered 30 mins before DABK challenge measured by plethysometric analysis; format: functional; in short: as §1
Rattus norvegicus [12] = assay: Antiinflammatory activity in Wistar rat pain model assessed as inhibition of DABK-induced paw oedema at 3 mg/kg, po administered 30 mins before DABK challenge measured by plethysometric analysis; format: functional; in short: as §1
Rattus norvegicus [13] = assay: Antiinflammatory activity in Wistar rat pain model assessed as inhibition of DABK-induced paw oedema at 10 mg/kg, po administered 30 mins before DABK challenge measured by plethysometric analysis; format: functional; in short: as §1
Rattus norvegicus [14] = assay: Antihyperalgesic activity in Sprague-Dawley rat assessed as decrease in CFA-induced joint pain at 1 to 3 mg/kg, po administered 3 days post CFA challenge; format: functional, organism-based; in short: as §2
Rattus norvegicus [15] = assay: Antiinflammatory activity in Wistar rat pain model assessed as inhibition of DABK-induced paw oedema at 0.3 mg/kg, po administered 60 mins before DABK challenge; format: functional; in short: as §1
Rattus norvegicus [16] = assay: Antiinflammatory activity in Wistar rat pain model assessed as inhibition of DABK-induced paw oedema at 1 mg/kg, po administered 60 mins before DABK challenge; format: functional; in short: as §1
Rattus norvegicus [17] = assay: Antiinflammatory activity in Wistar rat pain model assessed as inhibition of DABK-induced paw oedema at 3 mg/kg, po administered 60 mins before DABK challenge; format: functional; conditions: read-out: INH; in short: as §1

| SMILES | Ki (B1 bradykinin receptor [1]) | CLint (Liver microsomes [2]) | CLint (Liver microsomes [3]) | IC50 (B1 bradykinin receptor [4]) | other results |
| --- | --- | --- | --- | --- | --- |
| O=C(CC1CCc2ccccc2N1S(=O)(=O)c1ccc(Cl)c(Cl)c1)Nc1ccc(N2CCC(N3CCCCC3)CC2)cc1 (centres undefined) | 628 nM | – | – | – | – |
| COc1cccc2c1-c1ccccc1N(S(=O)(=O)c1ccc(Cl)c(Cl)c1)C2CC(=O)N[C@H]1CC[C@H](CCN2CCCC2)CC1 (some centres undefined) | 8.9 nM | 1.1 mL/min/g | 1.8 mL/min/g | 43 nM | Activity [5]: 5.8%; inhibition in vivo at 0.03 mg/kg (Rattus norvegicus [6]): 19%; inhibition in vivo at 0.1 mg/kg (Rattus norvegicus [7]): 27%; inhibition in vivo at 0.3 mg/kg (Rattus norvegicus [8]): 54%; inhibition (Rattus norvegicus [9]): Dose-dependent effect; Activity (Rattus norvegicus [10]): Dose-dependent effect |
| O=C(CC1COc2ccccc2N1S(=O)(=O)c1ccc(Cl)c(Cl)c1)NCCc1ccc(C2=NCCN2)cc1 (centres undefined) | 480 nM | – | – | – | – |
| COc1ccc2cc(S(=O)(=O)N[C@H](CC(=O)N[C@H](Cc3ccc(CN4[C@H](C)CCC[C@@H]4C)cc3)C(=O)N(C)C(C)C)c3ccc4c(c3)OCO4)ccc2c1 | – | – | – | – | inhibition in vivo at 1 mg/kg (Rattus norvegicus [11]): 6%; inhibition in vivo at 3 mg/kg (Rattus norvegicus [12]): 16%; inhibition in vivo at 10 mg/kg (Rattus norvegicus [13]): 30%; Activity (Rattus norvegicus [14]): Active |
| O=C(CC1C(=O)Nc2ccccc2N1S(=O)(=O)c1ccc(Cl)c(Cl)c1)Nc1ccccc1 (centres undefined) | 1400 nM | – | – | – | – |
| O=C(CC1c2ccccc2CCN1S(=O)(=O)c1ccc(Cl)c(Cl)c1)Nc1ccc(N2CCC(N3CCCCC3)CC2)cc1 (centres undefined) | 138 nM | – | – | – | – |
| O=C(CC1c2cc(F)cc(F)c2-c2ccccc2N1S(=O)(=O)c1ccc(Cl)c(Cl)c1)NCCc1ccc(C2=NCCN2)cc1 (centres undefined) | 9.1 nM | 8 mL/min/g | 3.9 mL/min/g | 42 nM | – |
| O=C(O)Cc1ccccc1Nc1c(Cl)cccc1Cl [DICLOFENAC] | – | – | – | – | inhibition in vivo at 0.3 mg/kg (Rattus norvegicus [15]): 23%; inhibition in vivo at 1 mg/kg (Rattus norvegicus [16]): 24%; inhibition in vivo at 3 mg/kg (Rattus norvegicus [17]): 35%; Activity (Rattus norvegicus [14]): Active |
| COc1ccc(S(=O)(=O)N2c3ccccc3-c3ccccc3C2CC(=O)NCCc2ccc(C3=NCCN3)cc2)cc1 (centres undefined) | 15.5 nM | 14.5 mL/min/g | 4.8 mL/min/g | 81 nM | – |
| O=C(CC1CCc2ccccc2N1S(=O)(=O)c1ccc(Cl)c(Cl)c1)NCCN1CCN(c2ccncc2)CC1 (centres undefined) | 166 nM | 16.8 mL/min/g | 7.4 mL/min/g | – | – |
| O=C(CC1Cc2ccccc2CN1S(=O)(=O)c1ccc(Cl)c(Cl)c1)NCCc1ccc(C2=NCCN2)cc1 (centres undefined) | 481 nM | – | – | – | – |

The next lines start with results.

| Ki (B1 bradykinin receptor [1]) | CLint (Liver microsomes [2]) | CLint (Liver microsomes [3]) | IC50 (B1 bradykinin receptor [4]) | SMILES | other results |
| --- | --- | --- | --- | --- | --- |
| 4.3 nM | 9 mL/min/g | 0.6 mL/min/g | – | O=C(CC1CCc2ccccc2N1S(=O)(=O)c1ccc(Cl)c(Cl)c1)N[C@H]1CC[C@H](CCC2=NCCN2)CC1 (some centres undefined) | – |
| 2.2 nM | 4.2 mL/min/g | 1.9 mL/min/g | – | O=C(CC1c2ccccc2CCN1S(=O)(=O)c1ccc(Cl)c(Cl)c1)NCCc1ccc(C2=NCCN2)cc1 (centres undefined) | – |
| 1 nM | 12.5 mL/min/g | 1.1 mL/min/g | – | O=C(CC1c2ccccc2CCN1S(=O)(=O)c1ccc(Cl)c(Cl)c1)N[C@H]1CC[C@H](CCC2=NCCN2)CC1 (some centres undefined) | – |
| 3.1 nM | 9.8 mL/min/g | 2.5 mL/min/g | 28 nM | O=C(CC1c2ccccc2-c2ccccc2N1S(=O)(=O)c1ccc(Cl)c(Cl)c1)NCCc1ccc(C2=NCCN2)cc1 (centres undefined) | – |
| 1.7 nM | 1 mL/min/g | 2.6 mL/min/g | 21 nM | COc1cccc2c1-c1ccccc1N(S(=O)(=O)c1ccc(Cl)c(Cl)c1)C2CC(=O)NCCc1ccc(C2=NCCN2)cc1 (centres undefined) | – |
| 6.3 nM | 7.1 mL/min/g | 2.6 mL/min/g | – | O=C(CC1CCc2ccccc2N1S(=O)(=O)c1ccc(Cl)c(Cl)c1)NCCc1ccc(C2=NCCN2)cc1 (centres undefined) | – |
| 4.7 nM | 12.9 mL/min/g | 1.5 mL/min/g | 52 nM | Cc1ccc(S(=O)(=O)N2c3ccccc3-c3ccccc3C2CC(=O)NCCc2ccc(C3=NCCN3)cc2)cc1 (centres undefined) | – |
| 1.2 nM | 5.5 mL/min/g | 1.6 mL/min/g | 45 nM | O=C(CC1c2cc(F)ccc2-c2ccccc2N1S(=O)(=O)c1ccc(Cl)c(Cl)c1)NCCc1ccc(C2=NCCN2)cc1 (centres undefined) | – |
| 3.8 nM | 13.1 mL/min/g | 2.4 mL/min/g | – | O=C(CC1c2ccccc2CCN1S(=O)(=O)c1ccc(Cl)c(Cl)c1)N1CCC(Cc2ccc(C3=NCCN3)cc2)CC1 (centres undefined) | – |
| 2.9 nM | 16.4 mL/min/g | 2.7 mL/min/g | 21 nM | Cc1cc(C)c(S(=O)(=O)N2c3ccccc3-c3ccccc3C2CC(=O)NCCc2ccc(C3=NCCN3)cc2)cc1C (centres undefined) | – |
